The values below come from publication PMC3063522 (Journal of agricultural and food chemistry, 2011).

A short description of data set [1]: Cytotoxicity to RAW 264.7 cells in the iNOS assay. In kind it is cell-based, mouse. To be noted: mouse, RAW 264.7 macrophages.
The nature of data set [2]: Cytotoxicity. To be noted: human, SK-MEL malignant melanoma cells. Format: cell-based. The essentials: (§1)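 Anti-proliferative assay run alongside four human tumour lines (SK-MEL, KB, BT-549, SK-OV-3) and two noncancerous kidney lines (Vero, LLC-PK11). Doxorubicin served as the positive control.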
Data set [3] is described as follows: Cytotoxicity towards HL-60 cells in the antioxidant assay. Format: cell-based. Particulars: human, HL-60 promyelocytic leukemia cells.
The nature of data set [4]: Cytotoxicity. Format: cell-based. To be noted: human, BT-549 breast ductal carcinoma cells. The essentials: as §1
The nature of data set [5]: Cytotoxicity. In kind it is cell-based. To be noted: human, SK-OV-3 ovary carcinoma cells. The essentials:
as §1

Data set [6] in a line: Cytotoxicity. Particulars: pig, LLC-PK11 kidney epithelial cells. In kind it is cell-based. In a few lines:
as §1

The test system of data set [7] is Phomopsis obscurans. The data set can be described thus: Antifungal broth dilution microbioassay, Phomopsis obscurans. Format: cell-based. The essentials:
(§2)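 Broth microdilution adapted from the NCCLS M27-A yeast method for conidia-forming filamentous plant-pathogenic fungi. The commercial fungicide captan served as the internal standard in every assay. Means were compared by SAS analysis of variance with Fisher's protected LSD. For P. viticola and P. obscurans, activity was read at 120 and 144 h of incubation.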
For orientation: In broth dilution the organism is exposed to a series of concentrations in liquid medium.

Data set [8] is described as follows: Cytotoxicity. Format: cell-based. To be noted: human, KB oral epidermal carcinoma cells. In a few lines: as §1
Data set [9] in a line: Cytotoxicity. Format: cell-based. Particulars: African green monkey, Vero kidney fibroblasts. In a few lines:
as §1

The test system of data set [10] is mosquito larvae. The data set can be described thus: Mosquito larvae toxicity bioassay. Format: in vivo. Particulars: Figure 4. The essentials: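 Larval toxicity bioassay, run in triplicate. Controls were untreated, DMSO-acetone carrier, and permethrin as the positive control.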
Data set [11] relates to Phomopsis viticola. The data set can be described thus: Antifungal broth dilution microbioassay, Phomopsis viticola. In kind it is cell-based. The essentials: as §2
For data set [12], the system named is Botrytis cinerea. The data set can be described thus: Antifungal broth dilution microbioassay, Botrytis cinerea. Format: cell-based. In a few lines: as §2
Data set [13] deals with adult A. aegypti female mosquitoes. The data set can be described thus: Adult mosquito topical toxicity assay. In kind it is in vivo. Particulars: for Adult mosquito mortality rate ± SD: topical, 3.12 μg per insect, acetone/DMSO control gave 5.8±1.8%.
[14] abbreviates: 120 and 144 h (from 120 to 144 h).
The mark [15] stands for this setting: at the highest concentrations, Figure 2D.

One may read the IC50 as the midpoint of a concentration-inhibition curve. Low readings indicate greater potency, high ones weaker potency.

In brackets after ≈: the same amount, converted by molar mass. Entries after “also recorded” stand apart in the source; their conditions may differ. A value given as a limit tells only on which side of the number the result lay.

In turn, `C=C1C(=O)O[C@H]2[C@H]1CC/C(C)=C/CC[C@@]1(C)O[C@@H]21` [Parthenolide, reference compound] registered an IC50 in data set [1] of 13.5 µg/mL (≈ 54.4 µM).

With `CC(C)/C=C/c1c(O)cc(/C=C/C2=CC(=O)OC2CC(=O)O)cc1O` (stereo not drawn) [Compound 4, SB-1], the IC50 in [2], in [3], in data set [4], in data set [5], in data set [6] and in data set [1] was over 25 µg/mL each time. In addition, the IC50 in [8] and in data set [9] was over 25 µg/mL in each case. Besides, the “Antifungal activity against P. obscurans” value in [7] (setting [14]) is given as “did not exhibit any activity”.

With `Oc1cccc(CCc2ccccc2)c1` [Compound 16], the IC50 is over 25 µg/mL in data set [2]; 17 µg/mL (≈ 85.7 µM) in [3]; over 25 µg/mL in data set [4]; over 25 µg/mL in [5]; over 25 µg/mL in data set [6]; over 25 µg/mL in data set [1]. For the same molecule, the IC50 in data set [8] and in data set [9] was over 25 µg/mL in each case. For the same molecule, the “Toxicity to mosquito larvae” value in data set [10] is “highest activity; also recorded: very low compared to the positive control permethrin”. The “Antifungal activity against P. viticola” value in [11] (144 h of incubation) is reported as “statistically higher activity compared to 14”; in data set [11] (setting [15]) it was “appreciable activity”.

On to `Oc1ccc(/C=C/c2ccccc2)cc1O` [Compound 12], for which the IC50 in data set [2], in data set [3], in data set [4], in data set [5], in data set [6] and in data set [1] was over 25 µg/mL in each case. For the same molecule, the IC50 in data set [8] and in data set [9] was over 25 µg/mL throughout. The “Growth inhibition of B. cinerea” value in data set [12] (48 h) was “minimal activity”; in [12] (72 h), “no activity”. Besides, in data set [11] (setting [15]), the “Antifungal activity against P. viticola” value was “essentially inactive”.

For `CC(C)(O)C(O)Cc1c(O)cc(/C=C/c2ccc(O)cc2)cc1O` (stereo not drawn) [Compound 8, arahypin-3], in data set [13], the “Adult mosquito mortality rate ± SD” value is “marginally active”. The IC50 in data set [2], in data set [3], in [4], in data set [5], in [6] and in data set [1] was over 25 µg/mL each time. In addition, the IC50 in [8] and in data set [9] was over 25 µg/mL in each case.

As to `Oc1ccc(/C=C/c2cccc(O)c2)cc1` [Compound 15, trans-3,4′-dihydroxystilbene], the IC50 in data set [2] was over 25 µg/mL; in data set [3], 4 µg/mL (≈ 18.8 µM); in data set [4], over 25 µg/mL; in data set [5], over 25 µg/mL; in data set [6], 12 µg/mL (≈ 56.5 µM); in [1] it was over 25 µg/mL. Moreover, the IC50 in data set [8] was over 25 µg/mL; in data set [9], 19.5 µg/mL (≈ 91.9 µM).

As for `COc1cc(O)cc(/C=C/c2ccccc2)c1` [Compound 19], the IC50 was over 25 µg/mL in [2]; 18 µg/mL (≈ 79.5 µM) in data set [3]; over 25 µg/mL in data set [4]; over 25 µg/mL in data set [5]; over 25 µg/mL in data set [6]; 12 µg/mL (≈ 53 µM) in data set [1]. Also, the IC50 in data set [8] and in data set [9] was over 25 µg/mL throughout. In addition, the “Toxicity to mosquito larvae” value in data set [10] is “highest activity; also recorded: somewhat greater activity”. Further, the “Antifungal activity against P. viticola” value in [11] (setting [15]) is “appreciable activity”.

For `Oc1cc(O)cc(/C=C/c2ccccc2)c1` [Compound 11, pinosylvin], the IC50 in data set [2] was found to be 12.5 µg/mL (≈ 58.9 µM); in [3] it was 18 µg/mL (≈ 84.8 µM); in data set [4], 13 µg/mL (≈ 61.2 µM); in data set [5] it was 17 µg/mL (≈ 80.1 µM); in [6], 10.5 µg/mL (≈ 49.5 µM); in data set [1] it was 10.5 µg/mL (≈ 49.5 µM). The IC50 in [8] was found to be 13.8 µg/mL (≈ 65 µM); in data set [9], 13 µg/mL (≈ 61.2 µM). Further, the “Toxicity to mosquito larvae” value in data set [10] was “significantly lower toxicity”. Moreover, the figures for the “Growth inhibition of B. cinerea” value in data set [12] (48 h) and in data set [12] (72 h) were “minimal activity” and “no activity”, respectively. For the same molecule, in data set [11] (setting [15]), the “Antifungal activity against P. viticola” value was “essentially inactive”.

Take `CC(C)=CCC/C(C)=C/Cc1c(O)cc(/C=C/c2ccc(O)cc2O)cc1O` [Compound 22, chlorophorin]: the IC50 in [2] was over 25 µg/mL; in data set [3] it was 25 µg/mL (≈ 65.7 µM); in data set [4], 20 µg/mL (≈ 52.6 µM); in data set [5], over 25 µg/mL; in [6], 14.5 µg/mL (≈ 38.1 µM); in data set [1], 9 µg/mL (≈ 23.7 µM). For the same molecule, the IC50 was over 25 µg/mL in data set [8] and 15.5 µg/mL (≈ 40.7 µM) in [9]. In addition, the “Growth inhibition of B. cinerea” value in data set [12] (48 h) and in [12] (72 h) was “very high growth inhibition values” in each case. The “Antifungal activity against P. viticola” value in [11] (setting [15]) is “appreciable activity”.

For `COc1cccc(CCc2ccc(O)cc2)c1` [Compound 17], the IC50 in data set [2] was over 25 µg/mL; in data set [3] it was 9 µg/mL (≈ 39.4 µM); in [4], over 25 µg/mL; in data set [5] it was over 25 µg/mL; in data set [6], over 25 µg/mL; in data set [1] it was over 25 µg/mL. Besides, the IC50 in [8] and in data set [9] was over 25 µg/mL each time.

With `Oc1cccc(/C=C/c2ccccc2)c1` [Compound 14], the IC50 was over 25 µg/mL in [2]; 19 µg/mL (≈ 96.8 µM) in data set [3]; over 25 µg/mL in [4]; over 25 µg/mL in data set [5]; over 25 µg/mL in data set [6]; 22 µg/mL (≈ 112 µM) in data set [1]. Also, the IC50 in [8] and in [9] was over 25 µg/mL each time. In addition, the “Toxicity to mosquito larvae” value in data set [10] is on record as “highest activity; also recorded: very low compared to the positive control permethrin”.

For `COc1cccc2c1C(=O)c1c(O)c3c(c(O)c1C2=O)C[C@@](O)(C(=O)CO)C[C@@H]3O[C@H]1C[C@H](N)[C@H](O)[C@H](C)O1` [Doxorubicin, reference compound], the IC50 is 0.8 µg/mL (≈ 1.47 µM) in [2]; 0.24 µg/mL (≈ 0.442 µM) in [3]; 1.35 µg/mL (≈ 2.48 µM) in [4]; 1.3 µg/mL (≈ 2.39 µM) in [5]; 0.9 µg/mL (≈ 1.66 µM) in data set [6]; 1.45 µg/mL (≈ 2.67 µM) in [8]. Moreover, the IC50 in data set [9] was over 5 µg/mL.

`CC(C)/C=C/c1c(O)cc(/C=C/c2ccccc2)cc1O` [Compound 6, arahypin-1]: the IC50 in [2] was over 25 µg/mL; in data set [3], over 31.3 µg/mL; in data set [4] it was over 25 µg/mL; in data set [5], over 25 µg/mL; in data set [6], over 25 µg/mL; in data set [1], over 25 µg/mL. Also, the concentration for half-maximal inhibition (IC50) in [8] and in data set [9] was over 25 µg/mL each time. In addition, the “Antifungal activity against P. obscurans” value was “highest levels of inhibition” in data set [7] (setting [14]) and “more fungicidal” in data set [7] (144 h of incubation). Also, in data set [11] (144 h of incubation), the “Antifungal activity against P. viticola” value is given as “more fungicidal”.

In the case of `COc1ccc(/C=C/c2cc(O)cc(O[C@@H]3O[C@H](CO)[C@@H](O)[C@H](O)[C@H]3O)c2)cc1O` [Compound 23, rhapontin, reference compound], the IC50 in data set [2] was over 25 µg/mL; in data set [3] it was 20 µg/mL (≈ 47.6 µM); in data set [4], over 25 µg/mL; in data set [5] it was over 25 µg/mL; in [6] it was over 25 µg/mL; in [1], over 25 µg/mL. In addition, the half-inhibitory concentration (IC50) in [8] and in [9] was over 25 µg/mL in each case. In addition, the “Toxicity to mosquito larvae” value in data set [10] is “significantly lower toxicity”. The “Growth inhibition of B. cinerea” value in [12] (72 h) is on record as “very high growth inhibition values”.

`COc1cccc(/C=C/c2ccc(O)cc2)c1` [Compound 13]: the IC50 in data set [2] was over 25 µg/mL; in data set [3] it was 4 µg/mL (≈ 17.7 µM); in data set [4], over 25 µg/mL; in data set [5], over 25 µg/mL; in [6], over 25 µg/mL; in data set [1], 19.5 µg/mL (≈ 86.2 µM). The IC50 in [8] and in data set [9] was over 25 µg/mL each time. For the same molecule, the “Toxicity to mosquito larvae” value in [10] is “highest activity; also recorded: very low compared to the positive control permethrin”. The “Antifungal activity against P. viticola” value in data set [11] (setting [15]) is on record as “appreciable activity”.

`CC1(C)C(C=C(Cl)Cl)C1C(=O)OCc1cccc(Oc2ccccc2)c1` (stereo not drawn) [permethrin, reference compound] returned an Adult mosquito mortality in data set [13] (6.25 μg/mosquito, positive standard) of 100%.

On to `COc1cc(/C=C/c2ccccc2)cc(OC)c1` [Compound 18], for which the IC50 in data set [2], in data set [3], in [4], in [5], in data set [6] and in data set [1] was over 25 µg/mL throughout. In addition, the IC50 in [8] and in [9] was over 25 µg/mL each time. Besides, in data set [10], the “Toxicity to mosquito larvae” value is recorded as “highest activity; also recorded: very low compared to the positive control permethrin”.

For the molecule `CC(C)(O)C(O)Cc1c(O)cc(/C=C/c2ccccc2)cc1O` (stereo not drawn) [Compound 9, arahypin-4], the “Adult mosquito mortality rate ± SD” value in [13] was 10±0.0%. Also, the IC50 is over 25 µg/mL in data set [2]; over 31.3 µg/mL in [3]; over 25 µg/mL in data set [4]; over 25 µg/mL in data set [5]; over 25 µg/mL in data set [6]; over 25 µg/mL in [1]. For the same molecule, the 50% inhibitory concentration (IC50) in data set [8] and in data set [9] was over 25 µg/mL throughout.
